Measurements reported in ChEMBL document CHEMBL3414429, “3,4-diaminobenzoic acid derivatives as inhibitors of the oxytocinase subfamily of M1 aminopeptidases with immune-regulating properties” (J Med Chem, 2015).
Calls of active or inactive are those of the source. The rule behind the calls is not given here.

Experiments:
[1] = target: T1, Endoplasmic reticulum aminopeptidase 1 (Mus musculus) (UniProt Q9EQH2); test: Inhibition of ERAP1 in mouse RAW264.7 cells assessed as reduction in interferon-gamma/LPS-induced phagocytosis after 24 hrs by fluorescent latex beads internalization assay; type: cell-based
T1 sequence (whole entry): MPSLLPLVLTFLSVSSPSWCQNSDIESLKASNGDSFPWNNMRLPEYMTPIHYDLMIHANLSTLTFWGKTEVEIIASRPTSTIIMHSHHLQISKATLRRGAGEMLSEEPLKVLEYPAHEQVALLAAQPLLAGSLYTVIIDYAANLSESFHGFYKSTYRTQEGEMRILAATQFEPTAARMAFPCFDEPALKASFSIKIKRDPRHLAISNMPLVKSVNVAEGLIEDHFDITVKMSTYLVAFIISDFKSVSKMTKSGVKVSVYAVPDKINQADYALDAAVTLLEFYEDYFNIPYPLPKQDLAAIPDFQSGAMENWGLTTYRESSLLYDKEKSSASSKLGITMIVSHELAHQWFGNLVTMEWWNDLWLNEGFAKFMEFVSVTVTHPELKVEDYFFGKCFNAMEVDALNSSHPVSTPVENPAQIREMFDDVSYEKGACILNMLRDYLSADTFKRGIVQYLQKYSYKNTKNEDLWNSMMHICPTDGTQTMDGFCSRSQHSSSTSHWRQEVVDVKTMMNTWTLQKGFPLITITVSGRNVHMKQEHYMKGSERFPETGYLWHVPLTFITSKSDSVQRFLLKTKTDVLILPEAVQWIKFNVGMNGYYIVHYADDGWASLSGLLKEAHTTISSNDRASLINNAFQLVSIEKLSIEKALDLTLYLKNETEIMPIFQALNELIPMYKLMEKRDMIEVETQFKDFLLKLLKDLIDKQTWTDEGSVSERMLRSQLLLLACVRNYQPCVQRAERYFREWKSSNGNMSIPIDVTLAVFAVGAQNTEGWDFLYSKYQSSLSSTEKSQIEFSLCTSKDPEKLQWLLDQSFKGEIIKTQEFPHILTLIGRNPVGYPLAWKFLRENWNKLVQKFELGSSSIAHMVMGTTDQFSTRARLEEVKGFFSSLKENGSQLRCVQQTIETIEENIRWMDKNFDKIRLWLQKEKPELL
How it was run: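 RAW264.7 cells in RPMI 1640/10% FBS, seeded 2×10^4/well for 24 h. Activated with IFN-γ (100 IU/mL) plus LPS (1 μg/mL) with or without inhibitor at various concentrations. FITC-IgG latex beads given in 1% FBS medium for 24 h at 37 °C. Uptake read as fluorescence (ex 485/em 535) after PBS washes; ED50 from curve fit.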

[2] = target: Leucyl-cystinyl aminopeptidase (Homo sapiens, UniProt Q9UIQ6); test: Inhibition of human recombinant IRAP expressed in baculovirus infected cabbage looper ovary Hi5 cells using L-leucine-7-amido-4-methyl coumarin as substrate after 5 to 10 mins by fluorescence assay; design: species or system Female gonad, BTI-TN-5B1-4
Leucyl-cystinyl aminopeptidase, sequence (Q9UIQ6 whole entry): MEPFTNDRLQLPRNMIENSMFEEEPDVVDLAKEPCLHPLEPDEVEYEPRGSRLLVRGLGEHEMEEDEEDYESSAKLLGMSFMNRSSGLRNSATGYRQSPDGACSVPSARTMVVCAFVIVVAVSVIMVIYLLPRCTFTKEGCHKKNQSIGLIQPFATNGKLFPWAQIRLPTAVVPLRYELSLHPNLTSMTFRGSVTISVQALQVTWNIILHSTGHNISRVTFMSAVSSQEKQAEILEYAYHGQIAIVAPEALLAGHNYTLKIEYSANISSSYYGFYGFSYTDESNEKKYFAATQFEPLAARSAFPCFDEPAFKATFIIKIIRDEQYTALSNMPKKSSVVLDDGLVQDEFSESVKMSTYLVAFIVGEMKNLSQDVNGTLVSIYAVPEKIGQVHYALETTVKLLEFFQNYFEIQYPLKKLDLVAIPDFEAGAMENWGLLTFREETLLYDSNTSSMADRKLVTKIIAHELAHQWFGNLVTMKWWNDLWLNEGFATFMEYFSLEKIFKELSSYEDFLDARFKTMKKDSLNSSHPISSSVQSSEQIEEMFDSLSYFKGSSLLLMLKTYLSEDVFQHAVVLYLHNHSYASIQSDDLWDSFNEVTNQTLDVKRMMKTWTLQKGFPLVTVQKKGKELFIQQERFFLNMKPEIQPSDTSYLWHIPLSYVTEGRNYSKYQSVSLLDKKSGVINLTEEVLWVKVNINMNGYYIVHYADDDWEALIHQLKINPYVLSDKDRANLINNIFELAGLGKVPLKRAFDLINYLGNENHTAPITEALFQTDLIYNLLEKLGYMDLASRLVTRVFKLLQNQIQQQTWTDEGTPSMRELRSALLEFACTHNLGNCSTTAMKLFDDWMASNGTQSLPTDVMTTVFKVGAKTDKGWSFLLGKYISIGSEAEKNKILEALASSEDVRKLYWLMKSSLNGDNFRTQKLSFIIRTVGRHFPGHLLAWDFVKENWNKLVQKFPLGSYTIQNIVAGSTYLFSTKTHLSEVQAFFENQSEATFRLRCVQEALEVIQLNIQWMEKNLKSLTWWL

[3] = target: T2, Endoplasmic reticulum aminopeptidase 1 (Homo sapiens, UniProt Q9NZ08); test: Inhibition of human recombinant ERAP1 expressed in baculovirus infected […] using L-leucine-7-amido-4-methyl coumarin as substrate up to 100 uM after 5 to 10 mins by fluorescence assay
T2 sequence (Q9NZ08 whole entry): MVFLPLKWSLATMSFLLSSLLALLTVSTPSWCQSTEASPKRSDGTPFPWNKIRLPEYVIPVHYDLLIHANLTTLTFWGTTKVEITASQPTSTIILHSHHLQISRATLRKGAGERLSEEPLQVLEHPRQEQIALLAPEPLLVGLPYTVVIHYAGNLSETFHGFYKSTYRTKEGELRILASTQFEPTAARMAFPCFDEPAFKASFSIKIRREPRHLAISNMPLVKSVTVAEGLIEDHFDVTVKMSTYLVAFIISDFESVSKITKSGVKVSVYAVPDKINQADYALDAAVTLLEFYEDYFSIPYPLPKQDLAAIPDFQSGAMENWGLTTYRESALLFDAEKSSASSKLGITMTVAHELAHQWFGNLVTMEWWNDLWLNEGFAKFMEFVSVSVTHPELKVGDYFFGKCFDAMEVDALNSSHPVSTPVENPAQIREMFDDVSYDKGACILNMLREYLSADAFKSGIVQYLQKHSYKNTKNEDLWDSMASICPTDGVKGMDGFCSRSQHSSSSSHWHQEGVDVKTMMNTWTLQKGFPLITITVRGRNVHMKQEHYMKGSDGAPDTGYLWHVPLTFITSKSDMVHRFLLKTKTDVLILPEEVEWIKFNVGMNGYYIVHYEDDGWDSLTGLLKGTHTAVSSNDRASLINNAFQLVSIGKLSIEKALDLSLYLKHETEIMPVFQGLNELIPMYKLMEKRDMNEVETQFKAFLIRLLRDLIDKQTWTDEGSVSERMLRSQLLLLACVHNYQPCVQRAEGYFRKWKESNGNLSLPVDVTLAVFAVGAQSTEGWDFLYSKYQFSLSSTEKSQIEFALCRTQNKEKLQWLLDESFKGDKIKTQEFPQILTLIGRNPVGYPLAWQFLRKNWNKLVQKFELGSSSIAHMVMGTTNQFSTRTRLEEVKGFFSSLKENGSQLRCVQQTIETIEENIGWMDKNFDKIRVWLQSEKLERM
How it was run: (§1)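 Recombinant human enzymes made in baculovirus-infected Hi5 cells, kept in 10 mM HEPES pH 7, 100 mM NaCl, 10% glycerol. ERAP1 30 nM, ERAP2 6 nM or IRAP 6 nM with 50 μM substrate (L-AMC for ERAP1 and IRAP, R-AMC for ERAP2) and varied inhibitor. Fluorescence rise followed at ex 380/em 460; IC50 from fit of activity against inhibitor concentration.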

[4] = target: T3, Endoplasmic reticulum aminopeptidase 2 (Homo sapiens, UniProt Q6P179); test: Inhibition of human recombinant ERAP2 expressed in baculovirus infected cabbage looper ovary Hi5 cells using L-arginyl-7-amido-4-methyl coumarin as substrate up to 100 uM after 5 to 10 mins by fluorescence assay; conditions: BTI-TN-5B1-4; how it was run: as §1
T3 sequence (Q6P179 whole entry): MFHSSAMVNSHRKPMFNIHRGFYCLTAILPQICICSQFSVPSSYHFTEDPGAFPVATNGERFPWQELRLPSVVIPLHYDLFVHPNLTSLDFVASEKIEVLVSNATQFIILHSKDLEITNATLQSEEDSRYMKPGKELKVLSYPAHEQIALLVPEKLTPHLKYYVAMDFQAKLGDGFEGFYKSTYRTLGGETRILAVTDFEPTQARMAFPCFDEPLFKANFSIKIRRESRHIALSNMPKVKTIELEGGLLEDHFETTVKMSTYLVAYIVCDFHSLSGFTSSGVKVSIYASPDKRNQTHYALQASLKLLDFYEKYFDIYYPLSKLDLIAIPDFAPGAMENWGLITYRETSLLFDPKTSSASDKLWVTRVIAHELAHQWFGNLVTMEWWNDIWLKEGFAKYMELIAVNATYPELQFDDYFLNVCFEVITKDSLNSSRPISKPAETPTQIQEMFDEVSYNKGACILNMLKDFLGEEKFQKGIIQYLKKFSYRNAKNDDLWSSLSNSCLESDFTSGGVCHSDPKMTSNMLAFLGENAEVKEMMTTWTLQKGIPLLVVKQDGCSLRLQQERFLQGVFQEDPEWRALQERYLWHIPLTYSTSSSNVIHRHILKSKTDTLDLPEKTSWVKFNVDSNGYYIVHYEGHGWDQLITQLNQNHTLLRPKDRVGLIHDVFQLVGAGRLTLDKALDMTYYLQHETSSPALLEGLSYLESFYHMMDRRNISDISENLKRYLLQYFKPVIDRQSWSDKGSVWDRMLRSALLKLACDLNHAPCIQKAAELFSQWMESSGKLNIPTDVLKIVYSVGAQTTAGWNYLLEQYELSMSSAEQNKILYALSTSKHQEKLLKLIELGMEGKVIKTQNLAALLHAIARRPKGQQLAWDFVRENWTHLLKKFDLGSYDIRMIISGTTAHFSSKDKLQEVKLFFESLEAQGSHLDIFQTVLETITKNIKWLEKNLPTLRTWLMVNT

[5] = tested on: Insulin-regulated aminopeptidase, Lnpep (Mus musculus); test: Inhibition of IRAP in mouse BMDC assessed as blockade of cross-presentation by measuring IL-2 level incubated for 1 day followed by compound wash out and incubated for 6 hrs with yeast cells expressing surface ovalbumin measured 20 hrs post CD8+ T cell-induction by sandwich ELISA method
[6] = tested on: T-cell; test: Blockade of cross-presentation in mouse IRAP-deficient BMDC assessed as IL-2 level incubated for 1 day […] and incubated for 6 hrs with yeast cells expressing surface ovalbumin measured 20 hrs post CD8+ T cell-induction by sandwich ELISA method; type: functional, cell-based
How it was run: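 BMDCs from wild-type or IRAP knockout mice, grown 7 days from bone-marrow progenitors in IMDM/10% FCS with GM-CSF-containing J558 supernatant. Inhibitor added day 6 and kept through all steps. Day 7: serial dilutions of surface-ovalbumin yeast for 6 h, then OT-I lymph-node CD8+ T cells (T/BMDC 1.5:1) for 20 h. Supernatant IL-2 by sandwich ELISA; glutaraldehyde-fixed BMDC background subtracted; duplicate wells.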

[7] = target: T3, Endoplasmic reticulum aminopeptidase 2; test: Inhibition of human recombinant ERAP2 expressed in baculovirus infected cabbage looper ovary Hi5 cells using L-arginyl-7-amido-4-methyl coumarin as substrate after 5 to 10 mins by fluorescence assay; design: species or system Female gonad, BTI-TN-5B1-4
[8] = target: T2, Endoplasmic reticulum aminopeptidase 1; test: Inhibition of human recombinant ERAP1 expressed in baculovirus infected Sf9 cells using L-leucine-7-amido-4-methyl coumarin as substrate after 5 to 10 mins by fluorescence assay

SMILES | ED50 [1] | inhibition [1] | IC50 [2] | inhibition [3] | other results
COC(=O)[C@H](CCCCN)NC(=O)c1ccc(N)c(NC(=O)[C@@H](N)CCc2ccccc2)c1 | 0.97 µM | Dose-dependent effect | – | – | –
CCCC[C@H](N)C(=O)Nc1cc(C(=O)N[C@@H](CCCCN)C(=O)OC)ccc1N | – | – | > 100 µM | – | –
CCCC[C@H](N)C(=O)Nc1cc(C(=O)N[C@H](C(=O)O)C(C)C)ccc1N | – | – | > 100 µM | inactive | –
NCCC[C@H](NC(=O)c1ccc(N)c(NC(=O)[C@@H](N)CCc2ccccc2)c1)C(=O)O | – | – | > 100 µM | inactive | inhibition [4]: inactive
CCCC[C@H](N)C(=O)Nc1ccc(C(=O)N[C@H](C(=O)O)C(C)C)cc1N | – | – | 3.9 µM | inactive | –
COC(=O)[C@H](Cc1ccc(O)cc1)NC(=O)c1ccc(N)c(NC(=O)[C@@H](N)CCCNC(=N)N)c1 | 3 µM | Dose-dependent effect | – | – | –
CCCC[C@H](N)C(=O)Nc1cc(C(=O)N[C@@H](Cc2c[nH]c3ccccc23)C(=O)OCc2ccccc2)ccc1N | 0.56 µM | Dose-dependent effect | – | – | ED50 [5]: 0.0065 µM; inhibition [5]: Dose-dependent effect; Activity [6]: inactive
COC(=O)[C@H](CCCCN)NC(=O)c1ccc(NC(=O)[C@@H](N)CC(C)C)c(N)c1 | – | – | > 100 µM | inactive | inhibition [4]: inactive
CCCC[C@H](N)C(=O)Nc1cc(C(=O)N[C@H](C(=O)OCc2ccccc2)C(C)C)ccc1N | inactive | – | – | – | IC50 [7]: > 100 µM; IC50 [8]: > 100 µM
